From the array DNA melting data of Ke et al. (doi:10.1101/2024.01.08.574731) come the findings set out here.

Data set [1] in a line: folding enthalpy; higher = less favourable; fluorescence melt of hairpins on a sequencing array, two-state fit. The settings on record: sodium 0.088 M. The method in brief: (§1)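 Folding enthalpy and melting temperature were estimated with bootstrapped two-state fits and combined across four replicates by inverse-variance weighting, with fitted temperatures raised by 9.35 °C to match UV melts. The data were Cy3 fluorescence of library hairpins, with annealed Cy3 and quencher oligos, on a sequenced MiSeq flow cell in 50 mM Na-HEPES pH 8.0, 25 mM NaCl, imaged in 2.5 °C steps up to 60 °C and normalised to pre-quench Cy3 and control constructs.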

Data set [2] is described as follows: melting temperature; fluorescence melt of hairpins on a sequencing array, two-state fit, raised by 9.35 °C to match UV melts. The settings on record: sodium 0.088 M. The method in brief: as §1

For GAGTCCGAAAGGATACTC ((((((....)))..))), the folding enthalpy in data set [1] is -17.9 kcal/mol. The Tm in data set [2] came to 38.6 °C.
The corresponding values for GAGTCCGGAAACGGGCTC (((.(((....))).))) are -33 kcal/mol and 63.3 °C.
The matching figures for GAGTCGGGAAACCGATTC ((.((((....)))).)): -25 kcal/mol and 47.7 °C.
The corresponding values for GAGTCGGGAAACCGGCTC (((.(((....))).))) are -33.3 kcal/mol and 61.1 °C.
GAGTCTGGAAACGGACTC (((((.(....).))))): the folding enthalpy in data set [1] was -40.4 kcal/mol. Further, the Tm in data set [2] was 52.3 °C.
GAGTGACGAAAGTCCCTC (((.(((....))).))): the folding enthalpy in data set [1] is -24.4 kcal/mol. Moreover, the Tm in data set [2] came out at 45.1 °C.
The corresponding values for GAGTGAGGAAACTCATTC ((.((((....)))).)) are -23.5 kcal/mol and 38.5 °C.
The corresponding values for GAGTGCGAAAGCAGGCTC ((((((....)))..))) are -16.7 kcal/mol and 48.3 °C.
The corresponding values for GAGTGCGGAAACGCATTC ((.((((....)))).)) are -23.8 kcal/mol and 51.9 °C.
With GAGTGGCGAAAGCCTCTC (((.(((....))).))), the folding enthalpy in data set [1] is -24.2 kcal/mol. In addition, the Tm in data set [2] came to 53.6 °C.
The corresponding values for GAGTGTGCGAAAGCACTC (((..(((....)))))) are -9.39 kcal/mol and 37.8 °C.
The corresponding values for GAGTGTGGAAACATACTC ((((.((....)).)))) are -31.9 kcal/mol and 45.9 °C.
As to GAGTTACCGAAAGGTCTC (((..(((....)))))), in data set [1], the folding enthalpy was -16.9 kcal/mol. In addition, in data set [2], the Tm amounted to 29.4 °C.
In the case of GAGTTACGAAAGTATCTC (((.(((....))).))), the folding enthalpy in data set [1] is -26 kcal/mol. In data set [2], the Tm came to 41.4 °C.
The corresponding values for GAGTTAGGAAACTAGCTC (((.(((....))).))) are -28.9 kcal/mol and 40.4 °C.
The corresponding values for GAGTTAGGAAACTGACTC ((((.((....)).)))) are -36.6 kcal/mol and 42.4 °C.
The corresponding values for GAGTTCGAAAGAACTC ((((((....)))))) are -38 kcal/mol and 66.2 °C.
Turning to GAGTTCGCGAAAGCGCTC (((..(((....)))))), the folding enthalpy in data set [1] is -6.78 kcal/mol. Besides, the Tm in data set [2] amounted to 25.9 °C.
The corresponding values for GAGTTCGGAAACGAACCC (.(((((....))))).) are -13.3 kcal/mol and 41.5 °C.
GAGTTCGGAAACGAGTTC ((..(((....)))..)): in data set [1], the folding enthalpy is -9.81 kcal/mol. Moreover, the Tm in data set [2] came out at 30.7 °C.
As to GAGTTCGGAAACGGACTC ((((.((....)).)))), in data set [1], the folding enthalpy was -43.1 kcal/mol. Moreover, in data set [2], the Tm was found to be 52 °C.
The corresponding values for GAGTTGGGAAACCAGCTC (((.(((....))).))) are -34.7 kcal/mol and 48.9 °C.
The matching figures for GAGTTGGGAAACTAACTC (((((.(....).))))): -31 kcal/mol and 43.6 °C.
The corresponding values for GAGTTTCCGAAAGGACTC (((..(((....)))))) are -13.3 kcal/mol and 30 °C.
As to GAGTTTGGAAACGAACTC (((((.(....).))))), in data set [1], the folding enthalpy is -36.2 kcal/mol. In addition, the Tm in data set [2] was 47.1 °C.
The matching figures for GATAAAGAAATTTATC ((((((....)))))): -15.9 kcal/mol and 27.6 °C.
The matching figures for GATAAAGGAAACTTTGTC ((.((((....)))).)): -14.1 kcal/mol and 32.2 °C.
The corresponding values for GATAAGACGAAAGTCATC (((..(((....)))))) are -15.2 kcal/mol and 26.7 °C.
Regarding GATAAGCCGAAAGGCATC (((..(((....)))))), in data set [1], the folding enthalpy was -9.19 kcal/mol. Also, the Tm in data set [2] worked out at 32 °C.
As to GATAATGGAAACATTACC (.(((((....))))).), in data set [1], the folding enthalpy was -9.26 kcal/mol. Further, in data set [2], the Tm came out at 22.6 °C.
GATACAGGAAACTGCATC (((.(((....))).))): the folding enthalpy in data set [1] is -28.4 kcal/mol. Further, the Tm in data set [2] stood at 33.6 °C.
The matching figures for GATACCACGAAAGTGATC (((..(((....)))))): -9.05 kcal/mol and 21.2 °C.
The matching figures for GATACCCGAAAGGGGATC (((.(((....))).))): -30.2 kcal/mol and 60 °C.
The corresponding values for GATACCGAAAGGTAAATC ((((((....)))..))) are -13.5 kcal/mol and 28.7 °C.
On to GATACCGAAAGGTAATC ((((((....))).))), for which the folding enthalpy in data set [1] is -18.9 kcal/mol. Further, the Tm in data set [2] is 39 °C.
As for GATACCGAAAGGTAGATC ((((((....)))..))), in data set [1], the folding enthalpy was -18.3 kcal/mol. For the same sequence, the Tm in data set [2] amounted to 44.6 °C.
Consider GATACGGAAACGTATC ((((((....)))))), for which the folding enthalpy in data set [1] is -43.6 kcal/mol. Also, in data set [2], the Tm came to 54 °C.
